In ChEMBL document CHEMBL1148130, “Derrisin, a new rotenoid from Derris malaccensis plain and anti-Helicobacter pylori activity of its related constituents” (2002):
≈ marks a conversion by molar mass, not a printed value. Calls of active or inactive are those of the source. The calls are words filed in the database; no cut-off is given here.

Tests used:
Bacteroides fragilis = assay: Antibacterial activity against Bacteroides fragilis ATCC 25285 at 625 ug/mL after 24 hrs by conventional well agar method; format: functional, organism-based
Helicobacter pylori = assay: Antibacterial activity against Helicobacter pylori 31A after 48 hrs by serial doubling dilution method; format: functional
Procedure, shortened: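 H. pylori strain 31 A (stomach ulcer isolate) in brain-heart infusion broth with 10% fetal bovine serum, grown in test tubes under 10% CO2, 5% O2 and 85% N2 at 37 °C. Serial doubling dilutions made in 10% aqueous DMSO and added as 10% of the medium, with 5% culture inoculum. Incubated 37 °C for 48 h. MIC taken as the lowest concentration with no visible growth.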

Micrococcus luteus = assay: Antibacterial activity against Micrococcus luteus ATCC 9341 at 625 ug/mL after 24 hrs by conventional well agar method; format: functional, organism-based
Escherichia coli = assay: Antibacterial activity against Escherichia coli ATCC 10536 at 625 ug/mL after 24 hrs by conventional well agar method; format: functional, organism-based
Candida albicans = assay: Antifungal activity against Candida albicans ATCC 10231 at 625 ug/mL after 24 hrs by conventional well agar method; format: functional, organism-based
Bacillus subtilis = assay: Antibacterial activity against Bacillus subtilis ATCC 6633 at 625 ug/mL after 24 hrs by conventional well agar method; format: functional, organism-based
Pseudomonas aeruginosa = assay: Antibacterial activity against Pseudomonas aeruginosa ATCC 9027 at 625 ug/mL after 24 hrs by conventional well agar method; format: functional, organism-based

In the case of `COc1cc2c(cc1OC)Oc1c(oc3c4c(ccc3c1=O)OC(C)(C)C=C4)CO2`, the Activity (Bacteroides fragilis) was “inactive”, the MIC (Helicobacter pylori) was 4 µg/mL (≈ 9.79 µM) and the Activity (Micrococcus luteus) was “inactive”. For the same compound, the Activity (Escherichia coli) was “inactive”, the Activity (Candida albicans) was “inactive” and the Activity (Bacillus subtilis) was “inactive”. For the same compound, the Activity (Pseudomonas aeruginosa) was “inactive”.
With `COc1cc2c(cc1OC)[C@]1(O)C(=O)c3ccc4c(c3O[C@@H]1CO2)[C@H](O)[C@@H](O)C(C)(C)O4` the Activity (Bacteroides fragilis) was “inactive”, the MIC (Helicobacter pylori) was greater than 88 µg/mL and the Activity (Micrococcus luteus) was “inactive”. For the same compound, the Activity (Escherichia coli) was “inactive”, the Activity (Candida albicans) was “inactive” and the Activity (Bacillus subtilis) was “inactive”. The Activity (Pseudomonas aeruginosa) was “inactive”.
In the case of `CC[C@H]1OC(=O)[C@H](C)[C@@H](O[C@H]2C[C@@](C)(OC)[C@@H](O)[C@H](C)O2)[C@H](C)[C@@H](O[C@@H]2O[C@H](C)C[C@H](N(C)C)[C@H]2O)[C@](C)(OC)C[C@@H](C)C(=O)[C@H](C)[C@@H](O)[C@]1(C)O` [CLARITHROMYCIN], the Activity (Bacteroides fragilis) was “inactive”, the MIC (Helicobacter pylori) was 0.05 µg/mL (≈ 0.0668 µM) and the Activity (Micrococcus luteus) was “inactive”. The Activity (Escherichia coli) was “inactive”, the Activity (Candida albicans) was “inactive” and the Activity (Bacillus subtilis) was “inactive”. The Activity (Pseudomonas aeruginosa) was “inactive”.
For `COc1cc2c(cc1OC)[C@@H]1C(=O)c3ccc4c(c3O[C@@H]1CO2)C=CC(C)(C)O4` [DEGUELIN], the Activity (Bacteroides fragilis) was “inactive”, the MIC (Helicobacter pylori) was 0.6 µg/mL (≈ 1.52 µM) and the Activity (Micrococcus luteus) was “inactive”. For the same compound, the Activity (Escherichia coli) was “inactive”, the Activity (Candida albicans) was “inactive” and the Activity (Bacillus subtilis) was “inactive”. The Activity (Pseudomonas aeruginosa) was “inactive”.
For `COc1cc2c(cc1OC)-c1c(oc3c4c(ccc3c1=O)OC(C)(C)C=C4)CO2` [DEHYDRODEGUELIN], the Activity (Bacteroides fragilis) was “inactive”, the MIC (Helicobacter pylori) was 4 µg/mL (≈ 10.2 µM) and the Activity (Micrococcus luteus) was “inactive”. For the same compound, the Activity (Escherichia coli) was “inactive”, the Activity (Candida albicans) was “inactive” and the Activity (Bacillus subtilis) was “inactive”. The Activity (Pseudomonas aeruginosa) was “inactive”.
`C=C(C)[C@H]1Cc2c(ccc3c(=O)c4c(oc23)COc2cc(OC)c(OC)cc2-4)O1` [DEHYDROROTENONE] was tested, and the Activity (Bacteroides fragilis) was “inactive”, the MIC (Helicobacter pylori) was 9.8 µg/mL (≈ 25 µM) and the Activity (Micrococcus luteus) was “inactive”. The Activity (Escherichia coli) was “inactive”, the Activity (Candida albicans) was “inactive” and the Activity (Bacillus subtilis) was “inactive”. The Activity (Pseudomonas aeruginosa) was “inactive”.
In the case of `COc1cc2c(cc1OC)[C@@H]1C(=O)c3ccc4c(c3O[C@@H]1CO2)[C@H](O)[C@@H](O)C(C)(C)O4` [DERRISIN], the Activity (Bacteroides fragilis) was “inactive”, the MIC (Helicobacter pylori) was 85 µg/mL (≈ 198 µM) and the Activity (Micrococcus luteus) was “inactive”. The Activity (Escherichia coli) was “inactive”, the Activity (Candida albicans) was “inactive” and the Activity (Bacillus subtilis) was “inactive”. For the same compound, the Activity (Pseudomonas aeruginosa) was “inactive”.
In the case of `COc1cc2c(cc1OC)[C@@H]1C(=O)c3ccc4occc4c3O[C@@H]1CO2` [ELLIPTONE], the Activity (Bacteroides fragilis) was “inactive”, the MIC (Helicobacter pylori) was 3 µg/mL (≈ 8.51 µM) and the Activity (Micrococcus luteus) was “inactive”. For the same compound, the Activity (Escherichia coli) was “inactive”, the Activity (Candida albicans) was “inactive” and the Activity (Bacillus subtilis) was “inactive”. For the same compound, the Activity (Pseudomonas aeruginosa) was “inactive”.
For `C=C(C)[C@H]1Cc2c(ccc3c2O[C@@H]2COc4cc(OC)c(OC)cc4[C@]2(O)C3=O)O1` [ROTENOLONE], the Activity (Bacteroides fragilis) was “inactive”, the MIC (Helicobacter pylori) was 1.3 µg/mL (≈ 3.17 µM) and the Activity (Micrococcus luteus) was “inactive”. The Activity (Escherichia coli) was “inactive”, the Activity (Candida albicans) was “inactive” and the Activity (Bacillus subtilis) was “inactive”. The Activity (Pseudomonas aeruginosa) was “inactive”.
`C=C(C)[C@H]1Cc2c(ccc3c2O[C@@H]2COc4cc(OC)c(OC)cc4[C@@H]2C3=O)O1` [ROTENONE] was tested, and the Activity (Bacteroides fragilis) was “inactive”, the MIC (Helicobacter pylori) was 1.3 µg/mL (≈ 3.3 µM) and the Activity (Micrococcus luteus) was “inactive”. For the same compound, the Activity (Escherichia coli) was “inactive”, the Activity (Candida albicans) was “inactive” and the Activity (Bacillus subtilis) was “inactive”. The Activity (Pseudomonas aeruginosa) was “inactive”.
`COc1cc2c(cc1OC)[C@]1(O)C(=O)c3ccc4c(c3O[C@@H]1CO2)C=CC(C)(C)O4` [TEPHROSIN] was tested, and the Activity (Bacteroides fragilis) was “inactive”, the MIC (Helicobacter pylori) was 0.3 µg/mL (≈ 0.731 µM) and the Activity (Micrococcus luteus) was “inactive”. For the same compound, the Activity (Escherichia coli) was “inactive”, the Activity (Candida albicans) was “inactive” and the Activity (Bacillus subtilis) was “inactive”. For the same compound, the Activity (Pseudomonas aeruginosa) was “inactive”.
For `COc1cc2c(cc1OC)[C@@H]1C(=O)c3c(O)cc4c(c3O[C@@H]1CO2)C=CC(C)(C)O4` [TOXICAROL], the Activity (Bacteroides fragilis) was “inactive”, the MIC (Helicobacter pylori) was 0.3 µg/mL (≈ 0.731 µM) and the Activity (Micrococcus luteus) was “inactive”. For the same compound, the Activity (Escherichia coli) was “inactive”, the Activity (Candida albicans) was “inactive” and the Activity (Bacillus subtilis) was “inactive”. For the same compound, the Activity (Pseudomonas aeruginosa) was “inactive”.
